According to ChEMBL document CHEMBL4477183, “Antimicrobial Peptide from the Wild Bee Hylaeus signatus Venom and Its Analogues: Structure-Activity Study and Synergistic Effect with Antibiotics” (J Nat Prod, 2016):
≈ marks a conversion by molar mass, not a printed value. Non-standard residues stand in square brackets, D forms with d. Residues, ends and D or L forms follow the SMILES beside them.

How the values were obtained:
Staphylococcus aureus [1] = assay: Antimicrobial activity against Staphylococcus aureus 6271 assessed as reduction in bacterial growth after 20 hrs by broth microdilution assay; details: Staphylococcus aureus, 6271, 20 h
[2] = test system: Staphylococcus epidermidis; assay: Antimicrobial activity against Staphylococcus epidermidis assessed as reduction in bacterial growth after 20 hrs by broth microdilution assay
Pseudomonas aeruginosa [3] = assay: Antimicrobial activity against Pseudomonas aeruginosa 5482 assessed as reduction in bacterial growth after 20 hrs […]; format: functional; details: Pseudomonas aeruginosa, 5482, 20 h
In short: (§1)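 Broth microdilution in LB (YPG for C. albicans) with 2-fold serial dilutions, final 0.1–100 μM. Mid-log cells grown 3–5 h at 37 °C were added at about 5 × 10^5 cfu/mL, then incubated 20 h at 37 °C with shaking. A540 was read every 15 min to build growth curves. Medium with cells served as growth control; at least three runs in duplicate.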

Staphylococcus aureus [4] = assay: Antimicrobial activity against Staphylococcus aureus clinical isolates assessed as FIC index in presence of amoxicillin after 20 hrs by drop diffusion test; format: functional
Pseudomonas aeruginosa [5] = assay: Antimicrobial activity against Pseudomonas aeruginosa clinical isolates assessed as FIC index in presence of tetracycline after 20 hrs by drop diffusion test; format: functional
Staphylococcus aureus [6] = assay: Antimicrobial activity against Staphylococcus aureus clinical isolates from Liberec regional hospital assessed as reduction in bacterial growth after 20 hrs by broth microdilution assay
Escherichia coli = assay: Antimicrobial activity against Escherichia coli assessed as reduction in bacterial growth after 20 hrs by […]; format: functional
In short: as §1

Staphylococcus aureus [7] = assay: Antimicrobial activity against Staphylococcus aureus clinical isolates from university hospital in Motol assessed as reduction in bacterial growth after 20 hrs by drop diffusion test; format: functional
Pseudomonas aeruginosa [8] = assay: Antimicrobial activity against Pseudomonas aeruginosa clinical isolates assessed as reduction in bacterial growth after 20 hrs by […]; format: functional
In short: as §1

Micrococcus luteus = assay: Antimicrobial activity against Micrococcus luteus assessed as reduction in bacterial growth after 20 hrs by […]; format: functional
In short: as §1

Bacillus subtilis = assay: Antimicrobial activity against Bacillus subtilis assessed as reduction in bacterial growth after 20 hrs by […]; format: functional
In short: as §1

Candida albicans = assay: Antifungal activity against Candida albicans assessed as reduction in fungal growth after 20 hrs by […]; format: functional
In short: as §1

Pseudomonas aeruginosa [9] = assay: Antimicrobial activity against Pseudomonas aeruginosa clinical isolates assessed as FIC index in presence of rifampicin after 20 hrs by drop diffusion test; format: functional
[10] = Hemolytic activity in human type RBC after 1 hr; format: ADME, cell-based, Erythrocyte; details: red blood cells (erythrocytes), read-out: LC50
In short: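 Peptides at 2.5–400 μM were incubated with a 4% suspension of human erythrocytes in physiological solution for 1 h at 37 °C, then centrifuged at 250g for 5 min; supernatant A540 was read. Saline-treated cells gave 0% lysis and 0.2% Triton X-100 gave 100%. LC50 is the concentration lysing 50% of cells; duplicates in at least two independent experiments.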

Row | Molecule | MIC (Staphylococcus aureus [1]) | MIC [2] | MIC (Pseudomonas aeruginosa [3]) | fractional inhibitory concentration index (FICI) (Staphylococcus aureus [4]) | fractional inhibitory concentration index (FICI) (Pseudomonas aeruginosa [5]) | MIC (Staphylococcus aureus [6]) | MIC (Escherichia coli) | MIC (Staphylococcus aureus [7]) | MIC (Pseudomonas aeruginosa [8]) | MIC (Micrococcus luteus) | MIC (Bacillus subtilis) | MIC (Candida albicans) | fractional inhibitory concentration index (FICI) (Pseudomonas aeruginosa [9]) | HC50 at 1 h [10]
1 | CC[C@@H](C)[C@@H](NC(=O)CN)C(=O)N[C@H](CCSC)C(=O)N[C@H](CO)C(=O)N[C@H](CO)C(=O)N[C@H](CC(C)C)C(=O)N[C@H](CCSC)C(=O)N[C@H](CCCCN)C(=O)N[C@H](CCCCN)C(=O)N[C@H](CC(C)C)C(=O)N[C@H](CCCCN)C(=O)N[C@H](CCCCN)C(=O)N[C@@H](C(=O)N[C@@H](C(=O)N[C@H](C)C(=O)N[C@H](CCCCN)C(N)=O)[C@H](C)CC)[C@H](C)CC (H-G[dI][dM][dS][dS][dL][dM][dK][dK][dL][dK][dK][dI][dI][dA][dK]-NH2) | 13 µM (≈ 23.2 µg/mL) | 2.2 µM (≈ 3.93 µg/mL) | 3.2 µM (≈ 5.72 µg/mL) | 0.54 | 0.67 | 7 µM (≈ 12.5 µg/mL) | 6.3 µM (≈ 11.3 µg/mL) | 16 µM (≈ 28.6 µg/mL) | 8.5 µM (≈ 15.2 µg/mL) | ≤ 3 µM | ≤ 7 µM | 8 µM (≈ 14.3 µg/mL) | 0.32 | > 400 µM
2 | H-GILSSLLKKLKKIIAK-NH2 | 16 µM | 1.8 µM | 5 µM | 0.69 | 0.54 | 3.8 µM | 8 µM | 5 µM | 7.5 µM | ≤ 3 µM | ≤ 7 µM | 10 µM | 0.39 | 284 µM
3 | H-GIMSSLMKKLAKIIKK-NH2 | 33 µM | 2.9 µM | 5.2 µM | 0.38 | 0.54 | 8.6 µM | 15 µM | 17 µM | 10 µM | ≤ 3 µM | ≤ 7 µM | 7.6 µM | 0.42 | > 400 µM
4 | CC[C@@H](C)[C@@H](NC(=O)CN)C(=O)N[C@H](CC(C)C)C(=O)N[C@H](CO)C(=O)N[C@H](CO)C(=O)N[C@H](CC(C)C)C(=O)N[C@H](CC(C)C)C(=O)N[C@H](CCCCN)C(=O)N[C@H](CCCCN)C(=O)N[C@H](CC(C)C)C(=O)N[C@H](CCCCN)C(=O)N[C@H](CCCCN)C(=O)N[C@@H](C(=O)N[C@@H](C(=O)N[C@H](C)C(=O)N[C@H](CCCCN)C(N)=O)[C@H](C)CC)[C@H](C)CC (H-G[dI][dL][dS][dS][dL][dL][dK][dK][dL][dK][dK][dI][dI][dA][dK]-NH2) | 5.7 µM (≈ 9.99 µg/mL) | 3.2 µM (≈ 5.61 µg/mL) | 4.5 µM (≈ 7.89 µg/mL) | 0.63 | 0.75 | 2.6 µM (≈ 4.56 µg/mL) | 4.5 µM (≈ 7.89 µg/mL) | 6.3 µM (≈ 11 µg/mL) | 9.7 µM (≈ 17 µg/mL) | ≤ 3 µM | ≤ 7 µM | 9 µM (≈ 15.8 µg/mL) | 0.3 | 333 µM
5 | H-GKLSSLWKKLKKIIAK-NH2 | 26 µM | 2.5 µM | 6.8 µM | 0.25 | 0.54 | 11 µM | 20 µM | 27 µM | 19 µM | ≤ 3 µM | ≤ 7 µM | 34 µM | 0.29 | > 400 µM
6 | H-GILSSLLKKLKKWIAK-NH2 | 8 µM | 1.6 µM | 8 µM | 0.56 | 0.63 | 2.6 µM | 4 µM | 4 µM | 21 µM | ≤ 3 µM | ≤ 7 µM | 16 µM | 0.27 | 115 µM
7 | CC[C@@H](C)[C@@H](NC(=O)CN)C(=O)N[C@H](CC(C)C)C(=O)N[C@H](CO)C(=O)N[C@H](CO)C(=O)N[C@H](CC(C)C)C(=O)N[C@H](Cc1c[nH]c2ccccc12)C(=O)N[C@H](CCCCN)C(=O)N[C@H](CCCCN)C(=O)N[C@H](CC(C)C)C(=O)N[C@H](CCCCN)C(=O)N[C@H](CCCCN)C(=O)N[C@@H](C(=O)N[C@@H](C(=O)N[C@H](C)C(=O)N[C@H](CCCCN)C(N)=O)[C@H](C)CC)[C@H](C)CC (H-G[dI][dL][dS][dS][dL][dW][dK][dK][dL][dK][dK][dI][dI][dA][dK]-NH2) | 6.3 µM (≈ 11.5 µg/mL) | 1.7 µM (≈ 3.1 µg/mL) | 6.7 µM (≈ 12.2 µg/mL) | 0.73 | 0.58 | 2.9 µM (≈ 5.29 µg/mL) | 5 µM (≈ 9.13 µg/mL) | 3.2 µM (≈ 5.84 µg/mL) | 8.8 µM (≈ 16.1 µg/mL) | ≤ 3 µM | ≤ 7 µM | 8 µM (≈ 14.6 µg/mL) | 0.29 | 191 µM
8 | H-GILSSLLKKWKKIIAK-NH2 | 20 µM | 2.7 µM | 5 µM | 0.44 | 0.58 | 7.8 µM | 7.5 µM | 20 µM | 7.1 µM | ≤ 3 µM | ≤ 7 µM | 11 µM | 0.42 | > 400 µM
9 | H-GIMSSLMKKLAAIIAK-NH2 | 7.2 µM | 5 µM | 8 µM | 0.56 | 0.76 | 10 µM | 3.6 µM | 10 µM | 17 µM | ≤ 3 µM | ≤ 7 µM | 8.4 µM | 0.51 | 93 µM
10 | H-GIMSSLMKKLKKIIKK-NH2 | 54 µM | 1.7 µM | 7.1 µM | 0.17 | 0.63 | 18 µM | 22 µM | 65 µM | 9.9 µM | ≤ 3 µM | ≤ 7 µM | 6.3 µM | 0.36 | > 400 µM
11 | H-GIMSSLMKKLAKHIAK-NH2 | 63 µM | 6.2 µM | 7.9 µM | 0.31 | 0.54 | 35 µM | 15 µM | 63 µM | 20 µM | ≤ 3 µM | ≤ 7 µM | 14 µM | 0.25 | > 400 µM
